# Results from ChEMBL document CHEMBL1146596, “New lupane derived compounds with pro-apoptotic activity in cancer cells: synthesis and structure-activity relationships” (2003).
# Key:
# A549 = experiment: Tested for cytotoxicity against human lung adenocarcinoma A549 cell line; assay type: functional
# In short: (§1)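 Cells were kept in DMEM/RPMI 1640 with 10% fetal calf serum, 2 mM glutamine and antibiotics. They were seeded at 2500–30 000 cells/well according to growth characteristics and preincubated 24 h at 37 °C, 5% CO2. Four-fold compound dilutions were tested in duplicate for 72 h. MTT was then added for 1–4 h, the formazan was dissolved in 10% SDS (pH 5.5) overnight, and OD was read at 540 nm. Survival was taken relative to mean control, and TCS50 was derived from dose–response curves.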
# B16 [1] = experiment: Tested for cytotoxicity against mouse melanoma B16 cell line; assay type: functional; in short: as §1
# BT-549 = experiment: Tested for cytotoxicity against human breast cancer BT549 cell line; assay type: functional; in short: as §1
# CCRF-CEM [2] = experiment: Tested for cytotoxicity against human T-lymphoblastic leukemia CEM cell line; assay type: functional; in short: as §1
# Caco-2 = experiment: Tested for cytotoxicity against human colon cancer Caco-2 cell line; assay type: functional; in short: as §1
# CEM-DNR [3] = experiment: Tested for cytotoxicity against human T-lymphoblastic leukemia CEM-DNR 1/C2 cell line; assay type: functional; in short: as §1
# CEM-DNR [4] = experiment: Tested for cytotoxicity against human T-lymphoblastic leukemia CEM-DNR bulk cell line; assay type: functional; in short: as §1
# CCRF-CEM [5] = experiment: Cytotoxicity against chemosensitive CEM-T lymphoblastc leukemia cell line.; assay type: functional, Homo sapiens; in short: as §1
# CEM-VCR 1/D/5 = experiment: Tested for cytotoxicity against human T-lymphoblastic leukemia CEM-VCR 1/D5 cell line; assay type: functional; in short: as §1
# CEM-VCR 1/F3 = experiment: Tested for cytotoxicity against human T-lymphoblastic leukemia CEM-VCR 1/F3 cell line; assay type: functional; in short: as §1
# CEM-VCR = experiment: Tested for cytotoxicity against human T-lymphoblastic leukemia CEM-VCR bulk cell line; assay type: functional; in short: as §1
# DU-145 = experiment: Tested for cytotoxicity against human prostate cancer DU145 cell line; assay type: functional; in short: as §1
# HT-29 = experiment: Tested for cytotoxicity against human colon cancer HT-29 cell line; assay type: functional; in short: as §1
# HepG2 = experiment: Tested for cytotoxicity against human hepatocellular carcinoma HepG2 cell line; assay type: functional; in short: as §1
# K562 [6] = experiment: Tested for cytotoxicity against human […] leukemia K562 cell line; assay type: functional; in short: as §1
# K562 [7] = experiment: Tested for cytotoxicity against human […] leukemia K562-ARA-C cell line; assay type: functional; in short: as §1
# K562 [8] = experiment: Tested for cytotoxicity against human […] leukemia K562-CdA cell line; assay type: functional; in short: as §1
# K562 [9] = experiment: Tested for cytotoxicity against human […] leukemia K562-FLU D-CEM cell line; assay type: functional
# In short: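 Cytotoxicity by MTT in fludarabine-resistant K562 subline (K562-FLUD), cultured in DMEM/RPMI 1640 with 10% fetal calf serum. Cells seeded at 2500–30 000/well, preincubated 24 h at 37 °C, 5% CO2. Fourfold dilutions in duplicate, 72 h exposure. MTT 1–4 h, formazan dissolved in 10% SDS overnight, OD 540 nm. Survival relative to control; TCS50 taken from dose–response curves.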
# K562 [10] = experiment: Tested for cytotoxicity against human […] leukemia K562-GEM cell line; assay type: functional; in short: as §1
# SK-MEL3 = experiment: Tested for cytotoxicity against human melanoma MEL-3 cell line; assay type: functional; in short: as §1
# MDA-MB-238 = experiment: Tested for cytotoxicity against human breast cancer MDA-MB-238 cell line; assay type: functional; in short: as §1
# LNCaP = experiment: Tested for cytotoxicity against human prostate cancer LNCaP cell line; assay type: functional; in short: as §1
# MCF7 = experiment: Tested for cytotoxicity against human breast cancer MCF-7 cell line; assay type: functional; in short: as §1
# NIH3T3 = experiment: Tested for cytotoxicity against mouse immortalized fibroblast NIH3T3 cell line; assay type: functional; in short: as §1
# OVCAR-3 = experiment: Tested for cytotoxicity against human ovarian cancer OVCAR-3 cell line; assay type: functional; in short: as §1
# SAOS-2 = experiment: Tested for cytotoxicity against human […] Saos2 cell line; assay type: functional; in short: as §1
# SW-620 = experiment: Tested for cytotoxicity against human colon cancer SW620 cell line; assay type: functional; in short: as §1
# U-87 MG = experiment: Tested for cytotoxicity against human glioblastoma U87MG cell line; assay type: functional, U-87MG ATCC; in short: as §1
# U2OS = experiment: Tested for cytotoxicity against human osteosarcoma U2OS cell line; assay type: functional; in short: as §1
# Homo sapiens = organism: Homo sapiens; experiment: Tested for cytotoxicity against human normal lymphocytes; assay type: functional; in short: as §1
# B16 [11] = experiment: Tested for cytotoxicity against mouse melanoma B16F cell line; assay type: functional; in short: as §1
Structure (SMILES),TCS50 (A549) [µM],TCS50 (B16 [1]) [µM],TCS50 (BT-549) [µM],TCS50 (CCRF-CEM [2]) [µM],TCS50 (CEM-DNR [3]) [µM],TCS50 (CEM-DNR [4]) [µM],TCS50 (CCRF-CEM [5]) [µM],TCS50 (CEM-VCR 1/D/5) [µM],TCS50 (CEM-VCR 1/F3) [µM],TCS50 (CEM-VCR) [µM],TCS50 (DU-145) [µM],TCS50 (HT-29) [µM],TCS50 (HepG2) [µM],TCS50 (K562 [6]) [µM],TCS50 (K562 [7]) [µM],TCS50 (K562 [8]) [µM],TCS50 (K562 [9]) [µM],TCS50 (K562 [10]) [µM],TCS50 (SK-MEL3) [µM],TCS50 (MDA-MB-238) [µM],other results
C=C(C=O)[C@@H]1CC[C@]2(C(=O)O)CC[C@]3(C)[C@H](CC[C@@H]4[C@@]5(C)CC[C@H](OC(C)=O)C(C)(C)[C@@H]5CC[C@]43C)C12 (stereo partly drawn),43.27,9.32,6.28,4,1.58,3.26,4,7.82,5.94,6.95,2.75,12.31,7.12,15.12,1.59,2.13,1.27,2.36,3.68,2.37,TCS50 (Caco-2): 7.72 µM; TCS50 (LNCaP): 3.55 µM; TCS50 (MCF7): 4.3 µM; TCS50 (NIH3T3): 15.7 µM; TCS50 (OVCAR-3): 2.59 µM; TCS50 (SAOS-2): 4.8 µM; TCS50 (SW-620): 5.86 µM; TCS50 (U-87 MG): 98.3 µM; TCS50 (U2OS): 3.94 µM; TCS50 (Homo sapiens): 24.9 µM; TCS50 (B16 [11]): 12.4 µM
COC(=O)[C@@]12CC[C@]3(C)[C@H](CC[C@@H]4[C@@]5(C)CC[C@H](OC(C)=O)C(C)(C)[C@@H]5CC[C@]43C)C1=C(C(C)C)C(=O)C2=O,6.7,35.4,15.3,4.4,10.3,5.18,4.4,12.5,38.3,28.2,1.98,5.23,5.14,1.85,6.42,5.17,4.85,5.04,5.86,3.28,TCS50 (Caco-2): 8.13 µM; TCS50 (LNCaP): 3.26 µM; TCS50 (MCF7): 12.9 µM; TCS50 (NIH3T3): 96.8 µM; TCS50 (OVCAR-3): 4.65 µM; TCS50 (SAOS-2): 7.9 µM; TCS50 (SW-620): 5.89 µM; TCS50 (U-87 MG): 23.8 µM; TCS50 (U2OS): 4.28 µM; TCS50 (Homo sapiens): 85.3 µM; TCS50 (B16 [11]): 67.9 µM
CC(=O)OC[C@@]1(C(=O)O)CC[C@]2(C)[C@H](CC[C@@H]3[C@@]4(C)CC[C@H](OC(C)=O)C(C)(C)[C@@H]4CC[C@]32C)C1=O,2.8,0.43,2.03,1,0.61,1.05,1,2.93,3.27,2.51,0.84,3.57,1.67,0.19,0.63,0.28,0.35,0.94,1.28,1.35,TCS50 (Caco-2): 2.97 µM; TCS50 (LNCaP): 1.12 µM; TCS50 (MCF7): 2.3 µM; TCS50 (NIH3T3): 7.21 µM; TCS50 (OVCAR-3): 0.9 µM; TCS50 (SAOS-2): 1.78 µM; TCS50 (SW-620): 1.22 µM; TCS50 (U-87 MG): 1.85 µM; TCS50 (U2OS): 1.53 µM; TCS50 (Homo sapiens): 12.5 µM; TCS50 (B16 [11]): 4.66 µM
C=C(C)[C@@H]1CC[C@]2(C(=O)O)CC[C@]3(C)[C@H](CC[C@@H]4[C@@]5(C)CC[C@H](O)C(C)(C)[C@@H]5CC[C@]43C)[C@@H]12 [BETULINIC ACID],79.3,30.5,>250,>250,>250,>250,20,24.1,19.1,68.5,241,>250,3.61,53.9,>250,>250,>250,101,2.65,195,TCS50 (LNCaP): 244 µM; TCS50 (MCF7): 194 µM; TCS50 (NIH3T3): >250 µM; TCS50 (OVCAR-3): 164 µM; TCS50 (SAOS-2): >250 µM; TCS50 (SW-620): >250 µM; TCS50 (U-87 MG): >228 µM; TCS50 (U2OS): >250 µM; TCS50 (Homo sapiens): >250 µM; TCS50 (B16 [11]): 4.6 µM
